Results published in ChEMBL document CHEMBL1764951, “Synthesis of a new 4-aza-2,3-didehydropodophyllotoxin analogues as potent cytotoxic and antimitotic agents” (2011).
Where a name gives a salt, the structure may show the parent alone. Activity calls are given as the source filed them. The calls are words filed in the database; no cut-off is given here.

Tests used:
MCF7 = assay: Cytotoxicity against human MCF7 cells after 48 hrs by sulforhodamine B based ELISA; format: functional; settings: MCF7, 48 h
How it was run: (§1)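 Lines were grown in DMEM with 10% FBS and 2 mM L-glutamine, plated at densities set by doubling time, and held 24 h at 37 °C, 5% CO2. Drugs were tested at 0.1, 1, 10 and 100 µM in triplicate wells for 48 h. Cells were fixed with cold TCA (10% final) for 60 min at 4 °C, stained 20 min with 0.4% SRB in 1% acetic acid, and eluted with 10 mM Tris base. A540 was read with a 690 nm reference. GI50 came from [(Ti−Tz)/(C−Tz)]×100 = 50; runs were repeated three times.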

KB = assay: Cytotoxicity against human KB cells after 48 hrs by sulforhodamine B based ELISA; format: functional; how it was run: as §1
COLO 205 = assay: Cytotoxicity against human COLO205 cells after 48 hrs by sulforhodamine B based ELISA; format: functional; settings: COLO 205, 48 h; how it was run: as §1
A549 [1] = assay: Cytotoxicity against human A549 cells after 48 hrs by sulforhodamine B based ELISA; format: functional; settings: A549, 48 h; how it was run: as §1
[2] = Inhibition of tubulin polymerization at 3 uM after 1 hr fluorescence analysis relative to control
How it was run: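 The cell-free fluorescence kit assay used PEM buffer, 1 mM GTP and compound at 3 µM final. Polymerization was followed as reporter incorporation into microtubules, read at 460 nm emission for 1 h at 37 °C, with podophyllotoxin as the positive control. Percent inhibition was expressed relative to the untreated control.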

Tubulin (Homo sapiens) [3] = target: T1, Tubulin (Homo sapiens) (UniProt P68371+Q9H4B7+P0DPH7+P68366+Q13509+Q71U36+P04350+Q3ZCM7+P07437+P68363+Q9BQE3+Q6PEY2+Q13885+Q9BVA1+Q9BUF5); assay: Inhibition of tubulin polymerization in human A549 cells assessed as disrupted microtubule organization at 5 uM after 48 hrs by immunohistochemistry; format: cell-based
How it was run: (§2)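 A-549 cells on glass coverslips were treated 48 h with compound at 5 µM or podophyllotoxin at 1 µM. They were fixed in 3% paraformaldehyde/0.02% glutaraldehyde in PBS, permeabilized in −20 °C methanol, and blocked 1 h in 1% BSA. Staining used a mouse monoclonal anti-tubulin antibody and an FITC-conjugated secondary. Microtubule network integrity was assessed by confocal microscopy.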

Tubulin (Homo sapiens) [4] = target: T1, Tubulin (Homo sapiens); assay: Inhibition of tubulin polymerization in human A549 cells assessed as disrupted microtubule organization at 1 uM after 48 hrs by immunohistochemistry; format: cell-based; how it was run: as §2
A549 [5] = assay: Cell cycle arrest in human A549 cells assessed as accumulation at G1 phase at 10 uM after 48 hrs using propidium iodide staining by flow cytometry (reference value: 71.6%); format: functional
A549 [6] = assay: Cell cycle arrest in human A549 cells assessed as accumulation at G2/M phase at 10 uM after 48 hrs using propidium iodide staining by flow cytometry (reference value: 23.1%); format: functional
A549 [7] = assay: Cell cycle arrest in human A549 cells assessed as accumulation at S phase at 10 uM after 48 hrs using propidium iodide staining by flow cytometry (reference value: 5.2%); format: functional
A549 [8] = assay: Induction of apoptosis in human A549 cells assessed as activation of caspase 3 at 5 uM after 48 hrs by fluorimetric assay relative to control; format: functional
How it was run: (§3)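 A-549 cells in 6-well plates at 60–80% confluence were given compound at 5 µM, with podophyllotoxin at 1 µM as the positive control. The methods give 24 h incubation; the legend gives 48 h. Cells were scraped, lysed by syringe in lysis buffer on ice 10–20 min, and spun at 13,200 rpm for 20 min at 4 °C. The supernatant was assayed fluorimetrically with an AMC-conjugated caspase-3 substrate. Values are the mean ± SD of two experiments, each in triplicate.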

A2780 = assay: Cytotoxicity against human A2780 cells after 48 hrs by sulforhodamine B based ELISA; format: functional; settings: A2780, 48 h; how it was run: as §1
A549 [9] = assay: Cell cycle arrest in human A549 cells assessed as accumulation at G1 phase at 1 uM after 48 hrs using propidium iodide staining by flow cytometry (reference value: 71.6%); format: functional
A549 [10] = assay: Cell cycle arrest in human A549 cells assessed as accumulation at G2/M phase at 1 uM after 48 hrs using propidium iodide staining by flow cytometry (reference value: 23.1%); format: functional
A549 [11] = assay: Cell cycle arrest in human A549 cells assessed as accumulation at S phase at 1 uM after 48 hrs using propidium iodide staining by flow cytometry (reference value: 5.2%); format: functional
A549 [12] = assay: Induction of apoptosis in human A549 cells assessed as activation of caspase 3 at 1 uM after 48 hrs by fluorimetric assay relative to control; format: functional; how it was run: as §3

| Compound | GI50 (MCF7) | GI50 (KB) | GI50 (COLO 205) | GI50 (A549 [1]) | GI50 (A2780) | also measured |
| --- | --- | --- | --- | --- | --- | --- |
| COc1nc2c(c(OC)n1)C(c1cc(OC)c(OC)c(OC)c1)C1=C(COC1=O)N2 (stereo not drawn) | 2.4 µM | 0.17 µM | 0.16 µM | 2.1 µM |  | inhibition [2]: 63.7%; inhibition (Tubulin (Homo sapiens) [3]): Active; inhibition (Tubulin (Homo sapiens) [4]): Active; Activity (A549 [5]): 38.9%; Activity (A549 [6]): 48.2%; Activity (A549 [7]): 12.7%; fold change (FC) (A549 [8]): 2 |
| COc1cc(C2C3=C(COC3=O)Nc3ccc4cc[nH]c4c32)ccc1F (stereo not drawn) | 2.1 µM | 0.17 µM |  | 2.2 µM | 2.3 µM |  |
| COc1cc(C2C3=C(COC3=O)Nc3ccc4cn[nH]c4c32)ccc1O (stereo not drawn) | 2 µM |  | 2 µM |  |  |  |
| COc1cc(C2C3=C(COC3=O)Nc3ccc4cc[nH]c4c32)ccc1O (stereo not drawn) | 2.3 µM |  | 2.5 µM |  |  |  |
| COc1cc(C2C3=C(COC3=O)Nc3ccc4ncsc4c32)cc(OC)c1OC (stereo not drawn) |  | 2.1 µM | 2.5 µM | 2.4 µM | 2.3 µM | inhibition [2]: 49.4%; inhibition (Tubulin (Homo sapiens) [3]): Active; inhibition (Tubulin (Homo sapiens) [4]): Active; Activity (A549 [5]): 42.4%; Activity (A549 [6]): 53.1%; Activity (A549 [7]): 4.4%; fold change (FC) (A549 [8]): 2 |
| COc1cc(C2C3=C(COC3=O)Nc3ccc4cc(C)[nH]c4c32)ccc1F (stereo not drawn) | 2.6 µM |  |  | 2.1 µM | 2.4 µM | inhibition [2]: 45.3%; inhibition (Tubulin (Homo sapiens) [3]): Active; inhibition (Tubulin (Homo sapiens) [4]): Active; Activity (A549 [5]): 35.4%; Activity (A549 [6]): 55.6%; Activity (A549 [7]): 8.8%; fold change (FC) (A549 [8]): 2 |
| COc1nc2c(c(OC)n1)C(c1ccc(F)c(OC)c1)C1=C(COC1=O)N2 (stereo not drawn) |  | 2.2 µM |  | 2.6 µM |  |  |
| COc1ccc(C2C3=C(COC3=O)Nc3onc(-c4ccc(Cl)cc4)c32)cc1O (stereo not drawn) |  | 2.7 µM |  |  |  |  |
| COc1ccc(C2C3=C(COC3=O)Nc3ccc4nc(S)[nH]c4c32)cc1O (stereo not drawn) | 2.7 µM |  |  |  |  |  |
| COc1cccc2c1C(=O)c1c(O)c3c(c(O)c1C2=O)C[C@@](O)(C(=O)CO)C[C@@H]3O[C@H]1C[C@H](N)[C@H](O)[C@H](C)O1 [DOXORUBICIN HYDROCHLORIDE] | 0.13 µM | 0.13 µM | < 0.1 µM | < 0.1 µM | < 0.1 µM |  |
| COc1cc(C2C3=C(COC3=O)Nc3ccc4nn[nH]c4c32)cc(OC)c1OC (stereo not drawn) |  | 2.9 µM |  |  |  |  |
| COc1ccc(C2C3=C(COC3=O)Nc3ccc4cc[nH]c4c32)cc1[N+](=O)[O-] (stereo not drawn) |  |  | 2.4 µM |  |  |  |
| COc1cc([C@@H]2c3cc4c(cc3[C@@H](O[C@@H]3O[C@@H]5CO[C@@H](C)O[C@H]5[C@H](O)[C@H]3O)[C@H]3COC(=O)[C@H]23)OCO4)cc(OC)c1O [ETOPOSIDE] | 2.1 µM | 0.3 µM | 0.13 µM | 3.08 µM | 1.3 µM |  |
| COc1ccc(C2C3=C(COC3=O)Nc3ccc4cc[nH]c4c32)cc1O (stereo not drawn) | 2.9 µM | 2.2 µM | 0.19 µM | 2.3 µM | 2.7 µM |  |
| COc1cc(C2C3=C(COC3=O)Nc3ccc4cc[nH]c4c32)cc(OC)c1OC (stereo not drawn) |  | 2 µM | 2.3 µM | 2.4 µM | 2.7 µM |  |
| COc1cc(C2C3=C(COC3=O)Nc3ccc4cn[nH]c4c32)ccc1F (stereo not drawn) | 2.7 µM |  |  | 2.3 µM |  |  |
| COc1ccc(C2C3=C(COC3=O)Nc3ccc4cc(C)[nH]c4c32)c(F)c1 (stereo not drawn) | < 0.1 µM | 2.2 µM | 2.7 µM |  | 2.3 µM |  |
| COc1cc([C@@H]2c3cc4c(cc3[C@H](O)[C@H]3COC(=O)[C@H]23)OCO4)cc(OC)c1OC [PODOFILOX] |  |  |  |  |  | inhibition [2]: 80.7%; inhibition (Tubulin (Homo sapiens) [3]): Active; inhibition (Tubulin (Homo sapiens) [4]): Active; Activity (A549 [9]): 31.4%; Activity (A549 [10]): 61.5%; Activity (A549 [11]): 7.1%; fold change (FC) (A549 [12]): 4 |
| COc1cc(C2C3=C(COC3=O)Nc3c2cc(OC)c(OC)c3OC)ccc1O (stereo not drawn) | 2.9 µM |  |  |  |  |  |
| COc1ccc(C2C3=C(COC3=O)Nc3ccc4nn[nH]c4c32)c(F)c1 (stereo not drawn) | < 0.1 µM |  |  |  |  |  |
| COc1cc(C2C3=C(COC3=O)Nc3ccc4cc(C)[nH]c4c32)cc(OC)c1OC (stereo not drawn) |  | 2 µM |  |  |  |  |
| COc1ccc(C2C3=C(COC3=O)Nc3ccc4cn[nH]c4c32)cc1O (stereo not drawn) |  |  | 2.6 µM |  |  |  |
| COc1cc(C2C3=C(COC3=O)Nc3ccc4nc(C)sc4c32)ccc1[N+](=O)[O-] (stereo not drawn) | 0.15 µM |  |  |  |  |  |
